Measured values: ChEMBL document CHEMBL4038305, “Benzoxaborole Antimalarial Agents. Part 5. Lead Optimization of Novel Amide Pyrazinyloxy Benzoxaboroles and Identification of a Preclinical Candidate” (J Med Chem, 2017)
pIC50: −log10 of the molar value.

What was measured:
Plasmodium falciparum [1] = experiment: Antimalarial activity against chloroquine-resistant Plasmodium falciparum W2 infected in human erythrocytes after 48 hrs by YOYO-1 dye based flow cytometric analysis; assay type: functional, cell-based; details: W2, 48 h
Summary of the method: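 P. falciparum W2 cultures were exposed to the compound for 48 h, with artemisinin and chloroquine as reference controls. IC50 was taken from two independent replicates.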

[2] = Metabolic stability in rat hepatocytes at 22 uM after 44 hrs; assay type: ADME, cell-based, Hepatocyte
Plasmodium berghei [3] = experiment: Antimalarial activity against Plasmodium berghei infected in Swiss Webster mouse assessed as mouse survival rate at 33 mg/kg administered once daily via oral gavage for 4 consecutive days beginning 1 hr after infection measured on day 4 post infection relative to control; assay type: functional
Summary of the method: (§1)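 P. berghei-infected erythrocytes taken from a previously infected mouse were injected intraperitoneally. Oral dosing, once daily for 4 consecutive days, began 1 h after infection, in polyethylene glycol 300/propylene glycol/water (55/25/20 by weight). Chloroquine at 30 mg/kg was the positive control, with a vehicle-only group. Percent survival was recorded daily from day 4 to day 20.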

Plasmodium berghei [4] = experiment: Antimalarial activity against Plasmodium berghei infected in Swiss Webster mouse assessed as mouse survival rate at 11 mg/kg administered once daily via oral gavage for 4 consecutive days beginning 1 hr after infection measured on day 4 post infection relative to control; assay type: functional; summary of the method: as §1
Plasmodium berghei [5] = experiment: Antimalarial activity against Plasmodium berghei infected in Swiss Webster mouse assessed as mouse survival rate at 1.2 mg/kg administered once daily via oral gavage for 4 consecutive days beginning 1 hr after infection measured on day 4 post infection relative to control; assay type: functional
Summary of the method: (§2)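 Mice given an intraperitoneal injection of P. berghei-infected erythrocytes taken from a previously infected animal. Oral dosing once daily for 4 consecutive days, starting 1 h after infection. Vehicle: polyethylene glycol 300/propylene glycol/water (weight ratio 55/25/20). Percent survival recorded daily from day 4 to day 20. Chloroquine 30 mg/kg and vehicle-only groups served as controls.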

Plasmodium berghei [6] = experiment: Antimalarial activity against Plasmodium berghei infected in Swiss Webster mouse assessed as mouse survival rate at 0.1 mg/kg administered once daily via oral gavage for 4 consecutive days beginning 1 hr after infection measured on day 4 post infection relative to control; assay type: functional; summary of the method: as §2
Plasmodium berghei [7] = experiment: Antimalarial activity against Plasmodium berghei infected in Swiss Webster mouse assessed as mouse survival rate at 33 mg/kg administered once daily via oral gavage for 4 consecutive days beginning 1 hr after infection measured on day 5 post infection relative to control; assay type: functional; summary of the method: as §1
Plasmodium berghei [8] = experiment: Antimalarial activity against Plasmodium berghei infected in Swiss Webster mouse assessed as mouse survival rate at 11 mg/kg administered once daily via oral gavage for 4 consecutive days beginning 1 hr after infection measured on day 5 post infection relative to control; assay type: functional; summary of the method: as §1
Plasmodium berghei [9] = experiment: Antimalarial activity against Plasmodium berghei infected in Swiss Webster mouse assessed as mouse survival rate at 3.7 mg/kg administered once daily via oral gavage for 4 consecutive days beginning 1 hr after infection measured on day 5 post infection relative to control; assay type: functional; summary of the method: as §1
Plasmodium berghei [10] = experiment: Antimalarial activity against Plasmodium berghei infected in Swiss Webster mouse assessed as mouse survival rate at 1.2 mg/kg administered once daily via oral gavage for 4 consecutive days beginning 1 hr after infection measured on day 5 post infection relative to control; assay type: functional; summary of the method: as §2
Plasmodium berghei [11] = experiment: Antimalarial activity against Plasmodium berghei infected in Swiss Webster mouse assessed as mouse survival rate at 100 mg/kg administered once daily via oral gavage for 4 consecutive days beginning 1 hr after infection measured on day 6 post infection relative to control; assay type: functional; summary of the method: as §2
Plasmodium berghei [12] = experiment: Antimalarial activity against Plasmodium berghei infected in Swiss Webster mouse assessed as mouse survival rate at 33 mg/kg administered once daily via oral gavage for 4 consecutive days beginning 1 hr after infection measured on day 6 post infection relative to control; assay type: functional; summary of the method: as §1
Plasmodium berghei [13] = experiment: Antimalarial activity against Plasmodium berghei infected in Swiss Webster mouse assessed as mouse survival rate at 11 mg/kg administered once daily via oral gavage for 4 consecutive days beginning 1 hr after infection measured on day 6 post infection relative to control; assay type: functional; summary of the method: as §1
Plasmodium berghei [14] = experiment: Antimalarial activity against Plasmodium berghei infected in Swiss Webster mouse assessed as mouse survival rate at 0.4 mg/kg administered once daily via oral gavage for 4 consecutive days beginning 1 hr after infection measured on day 6 post infection relative to control; assay type: functional; summary of the method: as §2
Plasmodium berghei [15] = experiment: Antimalarial activity against Plasmodium berghei infected in Swiss Webster mouse assessed as mouse survival rate at 0.1 mg/kg administered once daily via oral gavage for 4 consecutive days beginning 1 hr after infection measured on day 6 post infection relative to control; assay type: functional; summary of the method: as §2
Plasmodium berghei [16] = experiment: Antimalarial activity against Plasmodium berghei infected in Swiss Webster mouse assessed as mouse survival rate at 100 mg/kg administered once daily via oral gavage for 4 consecutive days beginning 1 hr after infection measured on day 7 post infection relative to control; assay type: functional; summary of the method: as §2
Plasmodium berghei [17] = experiment: Antimalarial activity against Plasmodium berghei infected in Swiss Webster mouse assessed as mouse survival rate at 33 mg/kg administered once daily via oral gavage for 4 consecutive days beginning 1 hr after infection measured on day 7 post infection relative to control; assay type: functional; summary of the method: as §1
Plasmodium berghei [18] = experiment: Antimalarial activity against Plasmodium berghei infected in Swiss Webster mouse assessed as mouse survival rate at 0.1 mg/kg administered once daily via oral gavage for 4 consecutive days beginning 1 hr after infection measured on day 7 post infection relative to control; assay type: functional; summary of the method: as §2
Plasmodium berghei [19] = experiment: Antimalarial activity against Plasmodium berghei infected in Swiss Webster mouse assessed as mouse survival rate at 100 mg/kg administered once daily via oral gavage for 4 consecutive days beginning 1 hr after infection measured on day 8 post infection relative to control; assay type: functional; summary of the method: as §2
Plasmodium berghei [20] = experiment: Antimalarial activity against Plasmodium berghei infected in Swiss Webster mouse assessed as mouse survival rate at 11 mg/kg administered once daily via oral gavage for 4 consecutive days beginning 1 hr after infection measured on day 8 post infection relative to control; assay type: functional; summary of the method: as §1
Plasmodium berghei [21] = experiment: Antimalarial activity against Plasmodium berghei infected in Swiss Webster mouse assessed as mouse survival rate at 100 mg/kg administered once daily via oral gavage for 4 consecutive days beginning 1 hr after infection measured on day 9 post infection relative to control; assay type: functional; summary of the method: as §2
Plasmodium berghei [22] = experiment: Antimalarial activity against Plasmodium berghei infected in Swiss Webster mouse assessed as mouse survival rate at 33 mg/kg administered once daily via oral gavage for 4 consecutive days beginning 1 hr after infection measured on day 10 post infection relative to control; assay type: functional; summary of the method: as §1
Plasmodium berghei [23] = experiment: Antimalarial activity against Plasmodium berghei infected in Swiss Webster mouse assessed as mouse survival rate at 100 mg/kg administered once daily via oral gavage for 4 consecutive days beginning 1 hr after infection measured on day 11 post infection relative to control; assay type: functional; summary of the method: as §2
Plasmodium berghei [24] = experiment: Antimalarial activity against Plasmodium berghei infected in Swiss Webster mouse assessed as mouse survival rate at 100 mg/kg administered once daily via oral gavage for 4 consecutive days beginning 1 hr after infection measured on day 12 post infection relative to control; assay type: functional; summary of the method: as §2
Plasmodium berghei [25] = experiment: Antimalarial activity against Plasmodium berghei infected in Swiss Webster mouse assessed as mouse survival rate at 100 mg/kg administered once daily via oral gavage for 4 consecutive days beginning 1 hr after infection measured on day 13 post infection relative to control; assay type: functional; summary of the method: as §2
Plasmodium falciparum [26] = experiment: Antimalarial activity against Plasmodium falciparum 3D7 0087/N9 infected in NOD/SCID IL2R gamma null mouse assessed as reduction in parasitemia administered once daily via oral gavage for 4 consecutive days measured on day 4 post infection; assay type: functional; details: 3D7 0087/N9, po, 96 h
Summary of the method: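 Human-erythrocyte-engrafted NODscidIL2Rγnull mice carrying P. falciparum Pf3D70087/N9 in peripheral blood; compound given orally once daily for four consecutive days.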

Plasmodium berghei [27] = experiment: Antimalarial activity against Plasmodium berghei infected in Swiss Webster mouse assessed as mouse survival rate administered once daily via oral gavage for 4 consecutive days beginning 1 hr after infection measured on day 4 post infection; assay type: functional; summary of the method: as §2

Row | SMILES | pIC50 (Plasmodium falciparum [1]) | Stability [2] | survival at 33 mg/kg (Plasmodium berghei [3]) | survival at 11 mg/kg (Plasmodium berghei [4]) | survival at 1.2 mg/kg (Plasmodium berghei [5]) | survival at 0.1 mg/kg (Plasmodium berghei [6]) | survival at 33 mg/kg (Plasmodium berghei [7]) | survival at 11 mg/kg (Plasmodium berghei [8]) | survival at 3.7 mg/kg (Plasmodium berghei [9]) | survival at 1.2 mg/kg (Plasmodium berghei [10]) | survival at 100 mg/kg (Plasmodium berghei [11]) | survival at 33 mg/kg (Plasmodium berghei [12]) | survival at 11 mg/kg (Plasmodium berghei [13]) | survival at 0.4 mg/kg (Plasmodium berghei [14]) | survival at 0.1 mg/kg (Plasmodium berghei [15]) | survival at 100 mg/kg (Plasmodium berghei [16]) | survival at 33 mg/kg (Plasmodium berghei [17]) | survival at 0.1 mg/kg (Plasmodium berghei [18]) | survival at 100 mg/kg (Plasmodium berghei [19]) | survival at 11 mg/kg (Plasmodium berghei [20]) | other results
1 | Cc1c(Oc2cnc(C(=O)N3CC(C)(O)C3)cn2)ccc2c1B(O)OC2 | 7.49 | Stable | 100% | 100% | 100% | 100% | 100% | 100% | 100% | 100% | 100% | 100% | 100% | 100% | 100% | 100% | 100% | 0% | 100% | 100% | survival at 100 mg/kg (Plasmodium berghei [21]): 100%; survival at 33 mg/kg (Plasmodium berghei [22]): 100%; survival at 100 mg/kg (Plasmodium berghei [23]): 100%; survival at 100 mg/kg (Plasmodium berghei [24]): 100%; survival at 100 mg/kg (Plasmodium berghei [25]): 100%; ED90 (Plasmodium falciparum [26]): 0.85 mg/kg; ED90 (Plasmodium berghei [27]): 1.9 to 1.92 mg/kg
2 | CCC1(O)CN(C(=O)c2cnc(Oc3ccc4c(c3C)B(O)OC4)cn2)C1 | 7.54 | Stable | 100% | 100% | 100% | 100% | 100% | 100% | 100% | 100% | 100% | 100% | 100% | 100% | 100% | 100% | 100% | 0% | 100% | 0% | survival at 100 mg/kg (Plasmodium berghei [21]): 100%; survival at 33 mg/kg (Plasmodium berghei [22]): 20%; survival at 100 mg/kg (Plasmodium berghei [23]): 100%; survival at 100 mg/kg (Plasmodium berghei [24]): 100%; survival at 100 mg/kg (Plasmodium berghei [25]): 100%; ED90 (Plasmodium falciparum [26]): 0.84 mg/kg; ED90 (Plasmodium berghei [27]): 4.8 mg/kg
